Measurements from ChEMBL document CHEMBL1123290, “Synthesis, antimalarial activity, and quantitative structure-activity relationships of tebuquine and a series of related 5-[(7-chloro-4-quinolinyl)amino]-3-[(alkylamino)methyl] [1,1'-biphenyl]-2-ols and N omega-oxides” (1986).

Legend:
Format in all cases: functional
Plasmodium berghei [1] = experiment: Antimalarial activity in primary screen
Plasmodium berghei [2] = experiment: Change in mean survival time for control (average 6.2 days) versus treated mice (Mus musculus) 72 hrs after 5 mg/kg subcutaneous dose
Plasmodium berghei [3] = experiment: Change in mean survival time for control (average 6.2 days) versus treated mice (Mus musculus) 72 hrs after 640 mg/kg subcutaneous dose
Plasmodium berghei [4] = experiment: Change in mean survival time for control (average of 6.2 days) versus treated mice (Mus musculus) 72 hrs after 80 mg/kg subcutaneous dose
Plasmodium berghei [5] = experiment: (§1) Change in mean survival time for control (average 6.2 days) versus treated mice (Mus musculus) 72 hrs after […] subcutaneous dose
Plasmodium berghei [6] = experiment: Change in mean survival time for control (average 6.2 days) versus treated mice (Mus musculus) 72 hrs after 10 mg/kg subcutaneous dose
Plasmodium berghei [7] = experiment: Change in mean survival time for control (average 6.2 days) versus treated mice (Mus musculus) 72 hrs after […] subcutaneous dose
Plasmodium berghei [8] = experiment: Change in mean survival time for control (average 6.2 days) versus treated mice (Mus musculus) 72 hrs after 20 mg/kg subcutaneous dose
Plasmodium berghei [9] = experiment: Difference in mean survival time in mice (Mus musculus) (control = 6.2 days) after single 40mg/kg subcutaneous dose 72hr post infection
Plasmodium berghei [10] = experiment: Antimalarial activity as 60-day survivors in Plasmodium berghei infected mice (Mus musculus) after single 160mg/kg subcutaneous dose 72 hr post infection
In short: (§2)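 Mice were infected with a normal drug-sensitive Plasmodium berghei strain. At 72 h postinfection each received one subcutaneous dose of compound dissolved or suspended in peanut oil, in five-mouse groups per dose. The read-out was the number of mice alive at 60 days postinfection, which were scored as cured.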

Plasmodium berghei [11] = experiment: Antimalarial activity as 60-day survivors in infected mice (Mus musculus) after single 20 mg/kg subcutaneous dose 72hr post infection; in short: as §2
Plasmodium berghei [12] = experiment: Antimalarial activity as 60-day survivors in infected mice (Mus musculus) after single 320mg/kg subcutaneous dose 72 hr post infection; in short: as §2
Mus musculus [13] = experiment: Antimalarial activity, administered as a single subcutaneous dose of 40 mg/kg, 72 hrs post infection measured as number of mice (Mus musculus) surviving at 60 days post infection; in short: as §2
Mus musculus [14] = experiment: Antimalarial activity, administered as a single subcutaneous dose of 640 mg/kg, 72 hrs post infection measured as number of mice (Mus musculus) surviving at 60 days post infection; in short: as §2
Mus musculus [15] = experiment: Antimalarial activity, administered as a single subcutaneous dose of 80 mg/kg, 72 hrs post infection measured as number of mice (Mus musculus) surviving at 60 days post infection; in short: as §2
Plasmodium berghei [16] = experiment: Change in mean survival time for control (average 6.2 days) versus treated mice (Mus musculus) 72 hrs after 320 mg/kg subcutaneous dose
Plasmodium berghei [17] = experiment: Change in mean survival time for control (average 6.2 days) versus treated mice (Mus musculus) after 160 mg/kg subcutaneous dose
Plasmodium berghei [18] = experiment: Change in mean survival time for control (average 6.2 days) versus treated mice (Mus musculus) after 320 mg/kg subcutaneous dose
Plasmodium berghei [19] = experiment: Change in mean survival time for control (average 6.2 days) versus treated mice (Mus musculus) after 40 mg/kg subcutaneous dose
Plasmodium berghei [20] = experiment: Change in mean survival time in control (average 6.2 days) versus treated mice (Mus musculus) after 80 mg/kg subcutaneous dose
Plasmodium berghei [21] = experiment: as §1; remark: listed apart in the source
Plasmodium berghei [22] = experiment: Change in mean survival time of Plasmodium berghei infected mice (Mus musculus) on 1.25 mg/kg subcutaneous dose
Plasmodium berghei [23] = experiment: Difference in mean survival time of Plasmodium berghei infected mice (Mus musculus) after 10 mg/kg subcutaneous dose
Plasmodium berghei [24] = experiment: Change in mean survival time of Plasmodium berghei infected mice (Mus musculus) after […] subcutaneous dose
Plasmodium berghei [25] = experiment: Change in mean survival time for control (average 6.2 days) versus treated mice (Mus musculus) after 20 mg/kg subcutaneous dose
Plasmodium berghei [26] = experiment: Change in mean survival time of Plasmodium berghei infected mice (Mus musculus) after 5 mg/kg subcutaneous dose
Plasmodium berghei [27] = experiment: Change in mean survival time for control (average 6.2 days) versus treated mice (Mus musculus) 72 hrs after 160 mg/kg subcutaneous dose

| SMILES | ED30 (Plasmodium berghei [1]) [mg/kg] | Delta MST (Plasmodium berghei [2]) [days] | Delta MST (Plasmodium berghei [3]) [days] | Delta MST (Plasmodium berghei [4]) [days] | Delta MST (Plasmodium berghei [5]) [days] | Delta MST (Plasmodium berghei [6]) [days] | Delta MST (Plasmodium berghei [7]) [days] | Delta MST (Plasmodium berghei [8]) [days] | Delta MST (Plasmodium berghei [9]) [days] | No. of mice cured (Plasmodium berghei [10]) | No. of mice cured (Plasmodium berghei [11]) | No. of mice cured (Plasmodium berghei [12]) | No. of mice cured (Mus musculus [13]) | No. of mice cured (Mus musculus [14]) | No. of mice cured (Mus musculus [15]) | Delta MST (Plasmodium berghei [16]) [days] | Delta MST (Plasmodium berghei [17]) [days] | Delta MST (Plasmodium berghei [18]) [days] | Delta MST (Plasmodium berghei [19]) [days] | Delta MST (Plasmodium berghei [20]) [days] | also measured |
| --- | --- | --- | --- | --- | --- | --- | --- | --- | --- | --- | --- | --- | --- | --- | --- | --- | --- | --- | --- | --- | --- |
| CCN(CC)Cc1cc(Nc2ccnc3cc(Cl)ccc23)cc(-c2c(F)cccc2F)c1O | 23.7 | 7.9 | 36.8 | 24.1 | 0.1 | 8.3 | 2.7 | 12.2 | 16.9 | 5 | 1 | 5 | 1 | 4 | 2 |  |  |  |  |  |  |
| CN(C)Cc1cc(Nc2ccnc3cc(Cl)ccc23)cc(-c2ccc(Cl)cc2)c1O | 6.2 | 14.2 | 18.7 | 45.4 | 1.2 | 20.4 | 6 | 36.8 | 18.8 | 5 | 3 | 1 | 4 | 1 | 4 | 14.4 |  |  |  |  |  |
| CCN(CC)Cc1cc(Nc2cc[n+]([O-])c3cc(Cl)ccc23)cc(-c2ccc(C)cc2)c1O |  |  |  |  |  |  |  |  |  |  | 1.3 |  |  |  |  |  | 5.1 | 15.7 | 0.5 | 4.3 | Delta MST (Plasmodium berghei [21]): 10.5 days |
| CCN(CC)Cc1cc(Nc2cc[n+]([O-])c3cc(Cl)ccc23)cc(-c2ccccc2C(F)(F)F)c1O | 56.1 |  |  |  |  |  |  |  |  | 4 |  | 5 |  | 5 |  |  | 24.7 |  | 15.5 | 24.7 | Delta MST (Plasmodium berghei [22]): 0.5 days; Delta MST (Plasmodium berghei [23]): 4.1 days; Delta MST (Plasmodium berghei [24]): 0.1 days; Delta MST (Plasmodium berghei [25]): 7.7 days; Delta MST (Plasmodium berghei [26]): 0.7 days |
| CCN(CC)Cc1cc(Nc2cc[n+]([O-])c3cc(Cl)ccc23)cc(-c2cccc3ccccc23)c1O | 14400 |  |  |  |  |  |  |  |  |  |  |  |  | 1 |  |  | 6.4 | 1.6 | 0.4 | 3 | Delta MST (Plasmodium berghei [25]): 0 days; Delta MST (Plasmodium berghei [21]): 12.9 days |
| CCCN(CCC)Cc1cc(Nc2ccnc3cc(Cl)ccc23)cc(-c2ccc(Cl)cc2)c1O |  | 3.8 | 18.1 | 27.6 | 0.4 | 6.8 | 0.8 | 11.2 | 24.4 | 2 |  | 4 | 1 | 3 | 3 | 29.6 |  |  |  |  | Delta MST (Plasmodium berghei [27]): 26.6 days |
| CC(C)(C)NCc1cc(Nc2ccnc3cc(Cl)ccc23)cc(-c2ccc(Cl)c(Cl)c2)c1O |  | 6.1 | 16.4 | 30.4 | 0.7 | 9.7 | 0.1 | 10.5 | 27.4 | 4 | 1 | 3 | 2 | 4 | 4 | 14.4 |  |  |  |  | Delta MST (Plasmodium berghei [27]): 13.4 days |
| CCN(CC)Cc1cc(Nc2cc[n+]([O-])c3cc(Cl)ccc23)cc(-c2ccncc2)c1O | 330 |  |  |  |  |  |  |  |  |  |  | 2 |  | 3 |  |  | 10.7 | 12.6 | 5.7 | 8.3 | Delta MST (Plasmodium berghei [25]): 3.3 days; Delta MST (Plasmodium berghei [21]): 21.9 days |
